Measured values: publication PMC11523056 (RSC Advances, 2024)
Ends that are not written are not given here. Peptide text beside a SMILES is read from it.

Legend:
[1] = system: murine primary neurons; type: cell-based, mouse; conditions: all concentrations tested (1, 5 & 10 μM), 60 min, 37 °C, live-cell confocal microscopy
Outline: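 Mature murine primary neurons were incubated for 60 min in neurobasal medium with TAMRA-labelled peptide at 1, 5 or 10 μM, washed, and imaged live by confocal microscopy in an incubation chamber. The read-out was average fluorescence intensity per cell. Neurons showing homogeneous cytoplasmic plus nucleolar fluorescence were scored as transduced. Data are mean ± standard deviation, with equal n per group.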

[2] = system: acute ischaemic stroke patients; conditions: ESCAPE-NA1, acute ischaemic stroke; cited from earlier work
[3] = particularly upon co-treatment with Alteplase; cited from earlier work

CC[C@H](C)[C@H](NC(=O)[C@H](CO)NC(=O)[C@H](CO)NC(=O)[C@H](CC(C)C)NC(=O)[C@H](CCCCN)NC(=O)c1ccc2c(c1)C(=O)OC21c2ccc(N(C)C)cc2Oc2cc(N(C)C)ccc21)C(=O)N[C@@H](CCC(=O)O)C(=O)N[C@@H](CO)C(=O)N[C@@H](CC(=O)O)C(=O)N[C@H](C(=O)O)C(C)C [TAMRA-NR2B9c] (HELM PEPTIDE1{[CN(C)c1ccc2c(c1)Oc1cc(N(C)C)ccc1C21OC(=O)c2cc(C(=O)[*:2])ccc21].K.L.S.S.I.E.S.D.V}$$$$V2.0)
uptake by mean fluorescence intensity per cell (comparison in words) [1]: much lower than for any other peptide construct tested

YGRKKRRQRRR [TAMRA-Tat]
uptake by mean fluorescence intensity per cell (comparison in words) [1]: dose response is minimal

YGRKKRRQRRRKLSSIESDV [Tat-NR2B9c, nerinetide]
safety in clinical trial [2]: good safety profile
degradation in human plasma (in words) [3]: rapid degradation
